{"source": "paper PMC2692502", "about": "(Journal of Antimicrobial Chemotherapy, 2009)", "key": {"[1]": {"type": "in vivo, human", "conditions": "for AUC(0-t): AUC0–t, trapezoidal rule; for clearance: CL, healthy adult volunteers", "summary_of_the_method": "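Healthy adult volunteers, randomized open-label two-period crossover: a single 6 mg/kg dose given as a 30 min iv infusion and as a 2 min iv injection, with a 5 day washout. Heparinized blood was drawn predose, immediately after dosing and up to 36 h after dosing ended. Total plasma drug was measured by HPLC (LLOQ 3 mg/L). Non-compartmental trapezoidal AUC was computed. The injection:infusion ratio (95% CI) came from ANOVA of log-transformed values.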"}, "[2]": {"test": "Study 2: single- and multiple-dose pharmacokinetics of the 2 min iv injection", "type": "in vivo, human", "conditions": "for Ratio of 6 mg/kg:4 mg/kg daptomycin (95% CI), AUC0–tau (dose-normalized) / Ratio of 6 mg/kg:4 mg/kg daptomycin (95% CI), Ae0–tau (dose-normalized), cumulative amount of unchanged daptomycin excreted in urine / Ratio of 6 mg/kg:4 mg/kg daptomycin (95% CI), CL / Ratio of 6 mg/kg:4 mg/kg daptomycin (95% CI), Cmax (dose-normalized): 6 mg/kg n = 12, 4 mg/kg n = 8, 2 min iv injection; for clearance: CL; for Tmax: median (range); for Vd: V; for dose excreted: urine", "summary_of_the_method": "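Healthy adults were randomized single-blind to 6 or 4 mg/kg test compound or placebo as a 2 min peripheral iv injection by syringe driver, once daily for 7 days. Heparinized blood was drawn on days 1 and 7, from predose to 24 h after injection start, plus 36 and 48 h on day 7. Total plasma drug was measured by HPLC (LLOQ 3 mg/L). Non-compartmental analysis gave AUC by the trapezoidal rule and CL, reported as arithmetic means.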"}, "[3]": {"test": "Study 1: safety and tolerability", "type": "in vivo, human", "conditions": "Study 1, 6 mg/kg", "summary_of_the_method": "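Healthy adult volunteers in a randomized, open-label, single-dose, two-period crossover. Each received test compound 6 mg/kg as a 30 min iv infusion and as a 2 min peripheral iv injection by syringe driver, in random order, with a 5-day washout. The investigator graded AEs for relatedness (not, unlikely, possibly, probably related) and severity (mild/moderate/severe). Tabulated AEs were possibly or probably related. Follow-up was 1–11 days post-dose.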"}, "[4]": {"conditions": "Study 1, 2 min iv injection relative to 30 min iv infusion, 6 mg/kg, ANOVA of log-transformed values, n = 15"}, "[5]": {"conditions": "both, human, plasma, iv, 6 mg/kg, SD"}, "[6]": {"conditions": "Study 2, day 1, geometric mean ratio"}, "[7]": {"conditions": "Study 2, day 7, 6 mg/kg 2 min iv injection once daily, plasma, arithmetic mean (SD), n = 12, SD"}, "[8]": {"conditions": "Study 2, day 7, geometric mean ratio"}, "[9]": {"conditions": "both, human, plasma, iv, 4 mg/kg, Study 2, day 1, 4 mg/kg 2 min iv injection, plasma, arithmetic mean (SD), n = 8, SD"}, "[10]": {"conditions": "both, human, plasma, iv, 4 mg/kg, Study 2, day 7, 4 mg/kg 2 min iv injection once daily, plasma, arithmetic mean (SD), n = 8, SD"}, "[11]": {"conditions": "both, human, plasma, iv, 4 mg/kg, SD"}}, "note": "Read-outs that look alike come from different tables or passages of the source.", "data": [{"smiles": "CCCCCCCCCC(=O)N[C@@H](Cc1c[nH]c2ccccc12)C(=O)N[C@H](CC(N)=O)C(=O)N[C@@H](CC(=O)O)C(=O)N[C@@H]1C(=O)NCC(=O)N[C@@H](CCCN)C(=O)N[C@@H](CC(=O)O)C(=O)N[C@H](C)C(=O)N[C@@H](CC(=O)O)C(=O)NCC(=O)N[C@H](CO)C(=O)N[C@@H]([C@H](C)CC(=O)O)C(=O)N[C@@H](CC(=O)c2ccccc2N)C(=O)O[C@@H]1C", "note": "[daptomycin]", "values": [{"measurement": "95% CI for the ratio of the geometric means, AUC0–t", "setting": "[1]; [4]", "value": "0.8709–1.0055"}, {"measurement": "95% CI for the ratio of the geometric means, AUC0–∞", "setting": "[1]; [4]", "value": "0.9007–1.0117"}, {"measurement": "95% CI for the ratio of the geometric means, Cmax", "setting": "[1]; [4]", "value": "0.9588–1.1719"}, {"measurement": "t1/2", "setting": "[1]; Study 1, single 6 mg/kg dose, 30 min iv infusion, plasma, HPLC, non-compartmental, harmonic mean (SD), n = 15, SD", "value": "8.7 (0.9) h"}, {"measurement": "AUC(0-t)", "setting": "[1]; both, human, plasma, iv, 6 mg/kg, Study 1, single 6 mg/kg dose, 2 min iv injection, HPLC, arithmetic mean (SD), n = 15, not dose-normalized, SD", "value": 626, "unit": "µg·h/mL"}, {"measurement": "AUC(0-t)", "setting": "[1]; both, human, plasma, iv, 6 mg/kg, Study 1, single 6 mg/kg dose, 30 min iv infusion, HPLC, arithmetic mean (SD), n = 15, not dose-normalized, SD", "value": 670, "unit": "µg·h/mL"}, {"measurement": "AUC(0-inf)", "setting": "[1]; both, human, plasma, iv, 6 mg/kg, AUC0–∞, Study 1, single 6 mg/kg dose, 2 min iv injection, HPLC, arithmetic mean (SD), n = 15, not dose-normalized, SD", "value": 691, "unit": "µg·h/mL"}, {"measurement": "clearance", "setting": "[1]; both, human, plasma, iv, 6 mg/kg, Study 1, single 6 mg/kg dose, 2 min iv injection, HPLC, non-compartmental, arithmetic mean (SD), n = 15, SD", "value": 0.148, "unit": "mL/min/kg"}, {"measurement": "clearance", "setting": "[1]; both, human, plasma, iv, 6 mg/kg, Study 1, single 6 mg/kg dose, 30 min iv infusion, HPLC, non-compartmental, arithmetic mean (SD), n = 15, SD", "value": 0.138, "unit": "mL/min/kg"}, {"measurement": "Cmax", "setting": "[1]; both, human, plasma, iv, 6 mg/kg, Cmax, Study 1, single 6 mg/kg dose, 30 min iv infusion, HPLC, arithmetic mean (SD), n = 15, not dose-normalized, SD", "value": 88.4, "unit": "µg/mL"}, {"measurement": "Vd", "setting": "[1]; [5]", "value": 0.113, "unit": "L/kg"}, {"measurement": "steady-state concentrations achieved by", "setting": "[2]; Study 2, both treatment groups (6 mg/kg and 4 mg/kg), 2 min iv injection once daily, data not shown", "value": "third daily dose"}, {"measurement": "AUC0–∞", "setting": "[2]; Study 2, day 1, 6 mg/kg 2 min iv injection, healthy adult volunteers, plasma, HPLC, non-compartmental, arithmetic mean (SD), n = 12, SD", "value": "690.37 (68.83) mg·h/L"}, {"measurement": "CL", "setting": "[2]; Study 2, day 1, 6 mg/kg 2 min iv injection, plasma, arithmetic mean (SD), n = 12, SD", "value": "0.0088 (0.0009) L/h/kg"}, {"measurement": "Ratio of 6 mg/kg:4 mg/kg daptomycin (95% CI), AUC0–tau (dose-normalized)", "setting": "[2]; [6]", "value": "1.02 (0.87–1.2)"}, {"measurement": "Ratio of 6 mg/kg:4 mg/kg daptomycin (95% CI), Ae0–tau (dose-normalized), cumulative amount of unchanged daptomycin excreted in urine", "setting": "[2]; [6]", "value": "0.95 (0.72–1.25)"}, {"measurement": "Ratio of 6 mg/kg:4 mg/kg daptomycin (95% CI), CL", "setting": "[2]; [6]", "value": "1.00 (0.85–1.18)"}, {"measurement": "Ratio of 6 mg/kg:4 mg/kg daptomycin (95% CI), Cmax (dose-normalized)", "setting": "[2]; [6]", "value": "1.14 (0.97–1.3)"}, {"measurement": "V", "setting": "[2]; [7]", "value": "0.107 (0.011) L/kg"}, {"measurement": "t1/2", "setting": "[2]; [7]", "value": "8.65 (0.63) h"}, {"measurement": "Ratio of 6 mg/kg:4 mg/kg daptomycin (95% CI), AUC0–tau (dose-normalized)", "setting": "[2]; [8]", "value": "0.99 (0.87–1.12)"}, {"measurement": "Ratio of 6 mg/kg:4 mg/kg daptomycin (95% CI), Ae0–tau (dose-normalized), cumulative amount of unchanged daptomycin excreted in urine", "setting": "[2]; [8]", "value": "0.88 (0.69–1.11)"}, {"measurement": "Ratio of 6 mg/kg:4 mg/kg daptomycin (95% CI), CL", "setting": "[2]; [8]", "value": "1.01 (0.9–1.15)"}, {"measurement": "Ratio of 6 mg/kg:4 mg/kg daptomycin (95% CI), Cmax (dose-normalized)", "setting": "[2]; [8]", "value": "0.97 (0.82–1.16)"}, {"measurement": "clearance", "setting": "[2]; [9]", "value": 0.15, "unit": "mL/min/kg"}, {"measurement": "clearance", "setting": "[2]; [10]", "value": 0.143, "unit": "mL/min/kg"}, {"measurement": "Cmax", "setting": "[2]; both, human, plasma, iv, 4 mg/kg, Study 2, day 1, 4 mg/kg 2 min iv injection, plasma, HPLC, arithmetic mean (SD), n = 8, SD", "value": 56.8, "unit": "µg/mL"}, {"measurement": "Cmax", "setting": "[2]; both, human, plasma, iv, 4 mg/kg, Study 2, day 7, 4 mg/kg 2 min iv injection once daily, plasma, HPLC, arithmetic mean (SD), n = 8, SD", "value": 62.8, "unit": "µg/mL"}, {"measurement": "Tmax", "setting": "[2]; both, human, plasma, iv, 4 mg/kg, Study 2, day 1, 4 mg/kg 2 min iv injection, plasma, n = 8", "value": 8.4, "unit": "min"}, {"measurement": "Tmax", "setting": "[2]; both, human, plasma, iv, 4 mg/kg, Study 2, day 7, 4 mg/kg 2 min iv injection once daily, plasma, n = 8", "value": 15, "unit": "min"}, {"measurement": "Vd", "setting": "[2]; [9]", "value": 0.116, "unit": "L/kg"}, {"measurement": "Vd", "setting": "[2]; [10]", "value": 0.109, "unit": "L/kg"}, {"measurement": "half-life", "setting": "[2]; both, human, plasma, iv, 4 mg/kg, t1/2, Study 2, day 1, 4 mg/kg 2 min iv injection, plasma, arithmetic mean (SD), n = 8, SD", "value": 545, "unit": "min"}, {"measurement": "half-life", "setting": "[2]; both, human, plasma, iv, 4 mg/kg, t1/2, Study 2, day 7, 4 mg/kg 2 min iv injection once daily, plasma, arithmetic mean (SD), n = 8, SD", "value": 536, "unit": "min"}, {"measurement": "AUC(0-inf)", "setting": "[2]; [11]", "value": 468, "unit": "µg·h/mL"}, {"measurement": "AUC(0-t)", "setting": "[2]; [11]", "value": 475, "unit": "µg·h/mL"}, {"measurement": "clearance", "setting": "[2]; both, human, plasma, iv, 6 mg/kg, Study 2, day 7, 6 mg/kg 2 min iv injection once daily, plasma, arithmetic mean (SD), n = 12, SD", "value": 0.145, "unit": "mL/min/kg"}, {"measurement": "Cmax", "setting": "[2]; both, human, plasma, iv, 6 mg/kg, Study 2, day 1, 6 mg/kg 2 min iv injection, plasma, HPLC, arithmetic mean (SD), n = 12, SD", "value": 97.5, "unit": "µg/mL"}, {"measurement": "Cmax", "setting": "[2]; both, human, plasma, iv, 6 mg/kg, Study 2, day 7, 6 mg/kg 2 min iv injection once daily, plasma, HPLC, arithmetic mean (SD), n = 12, SD", "value": 91.8, "unit": "µg/mL"}, {"measurement": "Tmax", "setting": "[2]; both, human, plasma, iv, 6 mg/kg, Study 2, day 1, 6 mg/kg 2 min iv injection, plasma, n = 12", "value": 1.8, "unit": "min"}, {"measurement": "Tmax", "setting": "[2]; both, human, plasma, iv, 6 mg/kg, Study 2, day 7, 6 mg/kg 2 min iv injection once daily, plasma, n = 12", "value": 15, "unit": "min"}, {"measurement": "Vd", "setting": "[2]; both, human, plasma, iv, 6 mg/kg, Study 2, day 1, 6 mg/kg 2 min iv injection, plasma, arithmetic mean (SD), n = 12, SD", "value": 0.106, "unit": "L/kg"}, {"measurement": "half-life", "setting": "[2]; both, human, plasma, iv, 6 mg/kg, t1/2, Study 2, day 1, 6 mg/kg 2 min iv injection, plasma, arithmetic mean (SD), n = 12, SD", "value": 506, "unit": "min"}, {"measurement": "AUC(0-t)", "setting": "[2]; [5]", "value": 701, "unit": "µg·h/mL"}, {"measurement": "dose excreted", "setting": "[2]; both, human, iv, 4 mg/kg, SD", "value": 54.3, "unit": "%"}, {"measurement": "dose excreted", "setting": "[2]; both, human, iv, 6 mg/kg, SD", "value": 56.7, "unit": "%"}, {"measurement": "local tolerability reaction: mild tenderness", "setting": "[3]; 2 min iv injection group", "value": "one subject"}, {"measurement": "Subjects with at least one adverse event possibly or probably related to study drug: Any adverse event", "setting": "[3]; 2 min iv injection, n = 16", "value": "4 (25) n (%)"}, {"measurement": "Subjects with related adverse event: Gastrointestinal disorders", "setting": "[3]; 2 min iv injection, n = 16", "value": "1 (6) n (%)"}, {"measurement": "Subjects with related adverse event: Infections and infestations", "setting": "[3]; 2 min iv injection, n = 16", "value": "1 (6) n (%)"}, {"measurement": "Subjects with related adverse event: Nervous system disorders", "setting": "[3]; 2 min iv injection, n = 16", "value": "1 (6) n (%)"}]}]}
